The target in assay [1] is BDNF/NT-3 growth factors receptor (Homo sapiens) (UniProt Q16620). In words: Inhibition of human recombinant TRKB at 40 nM in presence of ATP by radiometric assay relative to control.
Assay [2] has as its target Macrophage colony-stimulating factor 1 receptor (Homo sapiens) (UniProt P07333). In words: Inhibition of human recombinant FMS at 40 nM related to control ULK1.
Assay [3] addresses Death-associated protein kinase 2 (Homo sapiens) (UniProt Q9UIK4). In words: Inhibition of human recombinant DAPK2 at 40 nM in presence of ATP by radiometric assay relative to control.
Assay [4] has as its target Serine/threonine-protein kinase SIK2 (Homo sapiens) (UniProt Q9H0K1). In words: Inhibition of human recombinant QIK at 40 nM in presence of ATP by radiometric assay relative to control.
The target of assay [5] is Aurora kinase B (Homo sapiens) (UniProt Q96GD4). In words: Inhibition of human recombinant AurB at 40 nM in presence of ATP by radiometric assay relative to control. An outline of the steps:
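Part of a radiometric in vitro activity panel of 327 recombinant human kinases. Each kinase was tested in duplicate at one inhibitor concentration. Activity remaining was expressed as a percentage of the vehicle control, and percent inhibition was taken as 100 minus that value.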

The target of assay [6] is Protein kinase C eta type (Homo sapiens) (UniProt P24723). Briefly: Inhibition of human recombinant PKCH at 40 nM in presence of ATP by radiometric assay relative to control.
Chain of Protein kinase C eta type (Homo sapiens) (P24723 whole entry): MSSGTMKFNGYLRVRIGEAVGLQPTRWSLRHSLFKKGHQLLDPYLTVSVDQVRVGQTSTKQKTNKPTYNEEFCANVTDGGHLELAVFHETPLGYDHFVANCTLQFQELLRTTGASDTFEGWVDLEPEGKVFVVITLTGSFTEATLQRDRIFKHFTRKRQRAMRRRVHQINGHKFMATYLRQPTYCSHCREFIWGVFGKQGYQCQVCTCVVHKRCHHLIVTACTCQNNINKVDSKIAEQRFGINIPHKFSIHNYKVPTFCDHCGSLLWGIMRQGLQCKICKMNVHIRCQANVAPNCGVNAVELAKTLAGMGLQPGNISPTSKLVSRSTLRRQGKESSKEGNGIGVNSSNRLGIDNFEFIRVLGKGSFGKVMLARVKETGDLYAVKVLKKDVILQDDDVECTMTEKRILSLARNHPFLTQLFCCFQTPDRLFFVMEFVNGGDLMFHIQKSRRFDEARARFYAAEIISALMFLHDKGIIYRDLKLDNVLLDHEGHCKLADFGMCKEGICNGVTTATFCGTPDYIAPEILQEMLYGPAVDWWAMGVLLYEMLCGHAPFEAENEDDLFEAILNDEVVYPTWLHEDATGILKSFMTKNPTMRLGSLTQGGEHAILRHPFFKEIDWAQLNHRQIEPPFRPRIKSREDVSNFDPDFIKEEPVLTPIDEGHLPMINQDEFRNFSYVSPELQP
The target in assay [7] is Serine/threonine-protein kinase Nek6 (Homo sapiens) (UniProt Q9HC98). Briefly: Inhibition of human recombinant NEK6 at 500 nM in presence of ATP by radiometric assay relative to control.
Chain of Serine/threonine-protein kinase Nek6 (Homo sapiens) (Q9HC98 whole entry): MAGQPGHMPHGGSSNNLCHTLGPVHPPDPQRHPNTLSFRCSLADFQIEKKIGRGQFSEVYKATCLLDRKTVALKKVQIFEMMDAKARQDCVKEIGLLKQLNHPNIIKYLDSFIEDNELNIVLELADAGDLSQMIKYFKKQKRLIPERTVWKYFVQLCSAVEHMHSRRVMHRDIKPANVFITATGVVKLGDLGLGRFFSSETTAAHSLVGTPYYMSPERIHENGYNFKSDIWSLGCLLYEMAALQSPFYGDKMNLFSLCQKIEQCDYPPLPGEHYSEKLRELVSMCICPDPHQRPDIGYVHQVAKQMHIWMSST
In assay [8] the target is T1, Serine/threonine-protein kinase Sgk1 (Homo sapiens) (UniProt O00141).
T1 sequence (whole entry): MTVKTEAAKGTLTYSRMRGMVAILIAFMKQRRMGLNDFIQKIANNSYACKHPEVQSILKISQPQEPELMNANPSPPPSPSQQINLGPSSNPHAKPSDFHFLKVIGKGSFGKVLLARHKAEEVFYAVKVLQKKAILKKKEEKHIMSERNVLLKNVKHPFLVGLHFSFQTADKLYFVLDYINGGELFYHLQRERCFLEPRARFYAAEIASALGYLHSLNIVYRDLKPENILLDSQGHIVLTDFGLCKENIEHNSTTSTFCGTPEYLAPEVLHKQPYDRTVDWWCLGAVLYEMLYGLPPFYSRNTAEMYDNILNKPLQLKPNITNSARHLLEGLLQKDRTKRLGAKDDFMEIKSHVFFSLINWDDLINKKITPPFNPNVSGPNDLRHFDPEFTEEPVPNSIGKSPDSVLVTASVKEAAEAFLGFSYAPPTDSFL
Briefly: Inhibition of human recombinant SGK1 at 500 nM related to control ULK1.

In assay [9] the target is Mitogen-activated protein kinase 14 (Homo sapiens) (UniProt Q16539). In words: Inhibition of human recombinant p38alpha at 15 nM related to control ULK1.
Chain of Mitogen-activated protein kinase 14 (Homo sapiens) (Q16539 whole entry): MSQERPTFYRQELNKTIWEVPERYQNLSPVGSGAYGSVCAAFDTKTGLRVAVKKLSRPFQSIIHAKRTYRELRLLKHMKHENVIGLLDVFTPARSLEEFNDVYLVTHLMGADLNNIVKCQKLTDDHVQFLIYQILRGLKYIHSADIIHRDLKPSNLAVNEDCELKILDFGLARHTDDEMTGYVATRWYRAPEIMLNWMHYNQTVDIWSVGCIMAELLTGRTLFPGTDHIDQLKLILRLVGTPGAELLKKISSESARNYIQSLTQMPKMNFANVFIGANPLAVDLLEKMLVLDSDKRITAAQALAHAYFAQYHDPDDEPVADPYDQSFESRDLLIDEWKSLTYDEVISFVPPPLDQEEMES
The target of assay [10] is T2, Serine/threonine-protein kinase 17B (Homo sapiens) (UniProt O94768).
T2 sequence (whole entry): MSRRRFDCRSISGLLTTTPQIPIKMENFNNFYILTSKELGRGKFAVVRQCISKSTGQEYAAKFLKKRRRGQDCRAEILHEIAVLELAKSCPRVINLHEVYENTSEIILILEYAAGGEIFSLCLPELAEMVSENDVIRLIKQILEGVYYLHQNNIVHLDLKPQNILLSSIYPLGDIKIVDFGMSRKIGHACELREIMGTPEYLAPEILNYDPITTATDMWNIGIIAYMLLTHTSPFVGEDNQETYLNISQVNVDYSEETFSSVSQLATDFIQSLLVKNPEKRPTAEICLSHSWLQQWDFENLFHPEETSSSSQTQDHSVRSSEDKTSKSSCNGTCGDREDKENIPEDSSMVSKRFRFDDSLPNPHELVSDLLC
In words: Inhibition of human recombinant DRAK2 at 15 nM related to control ULK1.

Assay [11] has as its target T3, Dual specificity tyrosine-phosphorylation-regulated kinase 2 (Homo sapiens) (UniProt Q92630).
T3 sequence (whole entry): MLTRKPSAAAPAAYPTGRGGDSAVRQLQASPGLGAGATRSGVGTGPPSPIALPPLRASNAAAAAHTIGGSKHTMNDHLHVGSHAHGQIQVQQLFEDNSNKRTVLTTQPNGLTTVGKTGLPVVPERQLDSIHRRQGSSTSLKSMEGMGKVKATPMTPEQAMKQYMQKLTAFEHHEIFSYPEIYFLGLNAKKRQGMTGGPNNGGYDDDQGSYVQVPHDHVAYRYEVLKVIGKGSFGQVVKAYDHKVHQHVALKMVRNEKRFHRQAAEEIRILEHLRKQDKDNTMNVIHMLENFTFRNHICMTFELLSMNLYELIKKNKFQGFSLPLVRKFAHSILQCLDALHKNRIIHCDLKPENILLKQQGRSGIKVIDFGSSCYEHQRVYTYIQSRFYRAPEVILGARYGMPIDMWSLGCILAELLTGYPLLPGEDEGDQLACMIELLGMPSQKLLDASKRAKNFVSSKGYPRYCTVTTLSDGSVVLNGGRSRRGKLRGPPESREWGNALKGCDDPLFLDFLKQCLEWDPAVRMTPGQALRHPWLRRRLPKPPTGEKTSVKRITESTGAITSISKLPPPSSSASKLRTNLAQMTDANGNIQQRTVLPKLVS
In words: Inhibition of human recombinant DYRK2 at 15 nM in presence of ATP by radiometric assay relative to control.

Assay [12] deals with T4, MAP kinase-activated protein kinase 5 (Homo sapiens) (UniProt Q8IW41).
T4 sequence (whole entry): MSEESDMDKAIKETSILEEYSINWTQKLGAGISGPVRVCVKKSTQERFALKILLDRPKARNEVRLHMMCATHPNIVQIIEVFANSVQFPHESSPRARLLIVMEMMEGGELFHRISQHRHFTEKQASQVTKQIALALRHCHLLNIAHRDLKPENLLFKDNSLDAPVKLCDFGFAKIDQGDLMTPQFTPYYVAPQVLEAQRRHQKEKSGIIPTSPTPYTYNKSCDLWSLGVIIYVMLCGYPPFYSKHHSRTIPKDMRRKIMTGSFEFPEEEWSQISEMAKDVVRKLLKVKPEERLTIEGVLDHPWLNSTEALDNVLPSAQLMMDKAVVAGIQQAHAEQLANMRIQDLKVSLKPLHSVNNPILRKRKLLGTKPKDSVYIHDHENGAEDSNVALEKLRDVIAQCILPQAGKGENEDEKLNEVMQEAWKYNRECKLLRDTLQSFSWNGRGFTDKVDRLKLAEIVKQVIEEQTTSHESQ
In words: Inhibition of human recombinant MAPKAPK5 at 15 nM related to control ULK1.

Chain of Death-associated protein kinase 2 (Homo sapiens) (Q9UIK4 whole entry, looked up): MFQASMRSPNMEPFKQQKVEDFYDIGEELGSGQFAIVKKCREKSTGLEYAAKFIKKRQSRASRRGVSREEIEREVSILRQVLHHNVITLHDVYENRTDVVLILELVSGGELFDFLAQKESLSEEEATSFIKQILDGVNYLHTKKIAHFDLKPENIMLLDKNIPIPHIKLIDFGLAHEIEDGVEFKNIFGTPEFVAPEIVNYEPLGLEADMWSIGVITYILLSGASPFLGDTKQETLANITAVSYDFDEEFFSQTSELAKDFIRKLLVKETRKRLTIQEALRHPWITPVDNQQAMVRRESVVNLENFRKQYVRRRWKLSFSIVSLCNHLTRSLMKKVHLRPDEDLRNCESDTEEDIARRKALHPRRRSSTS
Chain of BDNF/NT-3 growth factors receptor (Homo sapiens) (Q16620 32-822 limits assumed): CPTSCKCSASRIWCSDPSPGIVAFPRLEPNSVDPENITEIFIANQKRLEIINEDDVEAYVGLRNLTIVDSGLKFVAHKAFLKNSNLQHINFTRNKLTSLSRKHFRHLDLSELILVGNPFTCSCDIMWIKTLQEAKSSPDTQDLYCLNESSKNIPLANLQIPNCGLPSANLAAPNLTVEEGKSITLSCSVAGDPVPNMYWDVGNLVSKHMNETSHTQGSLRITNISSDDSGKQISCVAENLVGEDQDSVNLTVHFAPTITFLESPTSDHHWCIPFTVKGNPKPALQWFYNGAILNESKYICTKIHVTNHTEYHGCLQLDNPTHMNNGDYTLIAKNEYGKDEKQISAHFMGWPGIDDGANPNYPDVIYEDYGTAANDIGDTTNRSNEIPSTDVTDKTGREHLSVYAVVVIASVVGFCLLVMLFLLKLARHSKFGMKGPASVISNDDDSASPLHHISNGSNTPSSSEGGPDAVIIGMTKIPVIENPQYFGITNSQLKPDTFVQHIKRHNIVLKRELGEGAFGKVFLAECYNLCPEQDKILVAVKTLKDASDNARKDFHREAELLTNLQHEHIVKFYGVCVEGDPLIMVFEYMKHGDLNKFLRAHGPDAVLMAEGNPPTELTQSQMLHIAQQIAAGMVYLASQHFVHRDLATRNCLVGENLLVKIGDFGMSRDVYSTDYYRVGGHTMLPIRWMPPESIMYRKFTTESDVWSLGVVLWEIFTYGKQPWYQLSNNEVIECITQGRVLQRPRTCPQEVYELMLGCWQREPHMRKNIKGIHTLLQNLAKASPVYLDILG
Chain of Macrophage colony-stimulating factor 1 receptor (Homo sapiens) (P07333 whole entry): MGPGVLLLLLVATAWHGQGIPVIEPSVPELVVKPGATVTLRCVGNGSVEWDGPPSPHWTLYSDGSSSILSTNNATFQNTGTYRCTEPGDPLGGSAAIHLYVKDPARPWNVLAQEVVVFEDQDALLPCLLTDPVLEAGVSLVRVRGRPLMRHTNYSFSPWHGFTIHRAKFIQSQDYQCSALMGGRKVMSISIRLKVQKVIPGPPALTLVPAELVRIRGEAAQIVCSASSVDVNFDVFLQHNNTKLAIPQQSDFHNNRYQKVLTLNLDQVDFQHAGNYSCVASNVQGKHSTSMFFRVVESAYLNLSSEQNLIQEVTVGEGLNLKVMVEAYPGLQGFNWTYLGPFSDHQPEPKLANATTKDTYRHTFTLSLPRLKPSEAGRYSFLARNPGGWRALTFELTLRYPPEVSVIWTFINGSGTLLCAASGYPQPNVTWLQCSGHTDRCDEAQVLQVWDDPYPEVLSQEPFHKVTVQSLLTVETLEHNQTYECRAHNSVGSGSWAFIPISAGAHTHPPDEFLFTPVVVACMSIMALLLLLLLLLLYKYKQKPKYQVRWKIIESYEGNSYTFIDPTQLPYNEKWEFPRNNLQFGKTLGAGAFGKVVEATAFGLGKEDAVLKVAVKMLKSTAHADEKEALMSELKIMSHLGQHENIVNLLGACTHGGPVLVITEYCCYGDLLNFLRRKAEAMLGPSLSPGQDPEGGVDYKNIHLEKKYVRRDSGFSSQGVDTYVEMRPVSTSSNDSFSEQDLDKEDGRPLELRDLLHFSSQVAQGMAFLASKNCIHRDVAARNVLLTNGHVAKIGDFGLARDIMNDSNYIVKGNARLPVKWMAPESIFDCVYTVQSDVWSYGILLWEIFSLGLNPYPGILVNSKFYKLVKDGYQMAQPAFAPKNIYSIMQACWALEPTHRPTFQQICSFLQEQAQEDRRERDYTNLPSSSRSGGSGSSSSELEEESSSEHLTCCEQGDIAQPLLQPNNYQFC
Chain of Serine/threonine-protein kinase SIK2 (Homo sapiens) (Q9H0K1 whole entry, looked up): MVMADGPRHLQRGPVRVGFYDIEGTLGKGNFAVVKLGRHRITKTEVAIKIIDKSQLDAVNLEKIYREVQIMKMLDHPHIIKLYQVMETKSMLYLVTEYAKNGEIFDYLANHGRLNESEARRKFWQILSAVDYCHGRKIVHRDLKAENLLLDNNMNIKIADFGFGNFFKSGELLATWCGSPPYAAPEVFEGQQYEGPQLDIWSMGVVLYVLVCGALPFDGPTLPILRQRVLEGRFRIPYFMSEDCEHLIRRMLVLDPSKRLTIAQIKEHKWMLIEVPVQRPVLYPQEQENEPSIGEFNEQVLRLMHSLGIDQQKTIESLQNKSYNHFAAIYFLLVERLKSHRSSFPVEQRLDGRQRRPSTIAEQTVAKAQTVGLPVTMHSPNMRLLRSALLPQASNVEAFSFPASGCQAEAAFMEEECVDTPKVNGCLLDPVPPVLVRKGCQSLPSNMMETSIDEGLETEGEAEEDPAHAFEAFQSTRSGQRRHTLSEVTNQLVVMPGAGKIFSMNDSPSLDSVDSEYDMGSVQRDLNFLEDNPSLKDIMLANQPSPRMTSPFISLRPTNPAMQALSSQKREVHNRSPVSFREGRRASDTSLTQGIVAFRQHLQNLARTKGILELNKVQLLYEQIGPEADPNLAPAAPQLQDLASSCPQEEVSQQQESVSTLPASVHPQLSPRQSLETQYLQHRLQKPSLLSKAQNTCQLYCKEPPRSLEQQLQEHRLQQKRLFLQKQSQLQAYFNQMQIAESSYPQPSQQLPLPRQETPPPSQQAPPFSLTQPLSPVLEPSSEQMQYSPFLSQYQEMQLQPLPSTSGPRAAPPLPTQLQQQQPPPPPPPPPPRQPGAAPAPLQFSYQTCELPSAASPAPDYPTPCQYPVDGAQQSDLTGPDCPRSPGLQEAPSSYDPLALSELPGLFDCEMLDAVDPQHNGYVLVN
Chain of Aurora kinase B (Homo sapiens) (Q96GD4 whole entry): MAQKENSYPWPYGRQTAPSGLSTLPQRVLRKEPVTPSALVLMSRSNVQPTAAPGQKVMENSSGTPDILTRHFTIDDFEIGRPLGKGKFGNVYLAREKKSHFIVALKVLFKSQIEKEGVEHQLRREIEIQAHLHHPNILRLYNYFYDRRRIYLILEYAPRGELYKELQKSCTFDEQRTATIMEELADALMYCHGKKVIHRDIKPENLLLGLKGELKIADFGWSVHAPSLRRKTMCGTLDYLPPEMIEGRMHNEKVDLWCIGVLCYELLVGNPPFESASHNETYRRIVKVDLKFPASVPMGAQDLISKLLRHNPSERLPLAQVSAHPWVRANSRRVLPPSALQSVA

With `O=C(N[C@@H](C1CC1)C(F)(F)F)c1cc(-c2cnn3cc(-c4ccc(F)cc4)cnc23)cs1`, the inhibition turned out to be 19% in assay [1]; 0% in [3]; 54% in assay [4]; 49% in assay [5]; 0% in assay [6]. The fold change (FC) in [2] was found to be 0.01.
On to `CNC(=O)c1ccccc1Oc1nc(Nc2cc(OC)c(OC)c(OC)c2)ncc1Br`, for which, in assay [7], the inhibition was determined as 0%. Moreover, in [8], the fold change (FC) was found to be 0.03.
In the case of `CC(C)[C@H](NC(=O)c1cc(-c2cnn3cc(-c4ccc(OCCN5CCCCC5)cc4)cnc23)cs1)C(F)(F)F`, the fold change (FC) is 0.06 in [9], 0.78 in [10] and 0 in assay [12]. Further, in assay [11], the inhibition was 8%.

Source of the values: ChEMBL document CHEMBL5653631, “A Potent and Selective ULK1 Inhibitor Suppresses Autophagy and Sensitizes Cancer Cells to Nutrient Stress” (iScience, 2018).
